B1: tRNA (parent)
chain: GUUCCGUUGGCGUAAUGGUAACGCGUCUCCCUCCUAAGGAGAAGACUGCGGGUUCGAGUCCCGUACGGAACG

Yeast fitness data for 167 variants are collected here from the RNAGym collection of RNA variant scans (doi:10.1126/science.aae0568).

Fewer inactive variants are shown than the library holds.

The series covers variants of B1. In words: yeast fitness relative to wild type (ratio to wild type); higher = fitter; tRNA-Arg(CCU), competitive growth, 37 C, YPD. An outline of the steps:
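Variants of the tRNA-Arg(CCU) gene, chemically synthesised with a 3% per-site mutation rate at 69 sites, were placed at the native genomic locus in Saccharomyces cerevisiae. The pooled strains were competed in YPD at 37°C for 24 hours in six parallel replicates. Gene amplicons from the start population and from each end population were read by 100-nucleotide paired-end sequencing. Darwinian fitness relative to wild type came from changes in genotype frequencies; genotypes needed ≥ 100 starting reads, and estimates < 0.5 were set to 0.5.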
As to A15G U28C C30U A36C A45U G50C, the yeast fitness was at most 0.5.
To U2G U32C C33G C62U belongs 0.535; to C5G A42C G51C A65G, at most 0.5.
The figure for A20G C22G C27G C30U C31G G51C is at most 0.5; for U19A C29U C55A A57C U59C it is at most 0.5.
Take C4G C30G G38A A42U: the yeast fitness was at most 0.5.
As for G9A G25C, the yeast fitness is 0.931.
To U2G C31G A57U A65G belongs at most 0.5.
The figure for G38A G58C C66U is 0.588; for A42G G50A it is 0.842; for A14U A43C U54A it is at most 0.5.
Consider G12C U47G C49A A69U, for which the yeast fitness was at most 0.5.
To U19C C49G belongs 1.14.
The figure for C11G A15C C34U A65C is at most 0.5.
To G12A A45C C49G belongs 0.619.
For U2G C22A G25C C33U A69C, the yeast fitness was at most 0.5.
For the variant C11U A14G G23A, the yeast fitness was found to be 0.504.
The figure for C5G A21G G44A is 0.59; for A21G C61A G67A it is 0.532; for G18U U26A C66A A70U it is 0.536.
In the case of U28C G38C, the yeast fitness worked out at 0.579.
Turning to C29A A57G A65C, the yeast fitness was at most 0.5.
To C31A C33G G51C C60G belongs at most 0.5; to U2A A21G C33U G51C, at most 0.5; to C34G C55G, 0.567.
For the variant C11U U35C C55A A69U, the yeast fitness is at most 0.5.
The figure for C5G G10C U13G A40G U54A is at most 0.5.
With C4U A40U G68U, the yeast fitness is 0.708.
To C4U C11G C29U belongs at most 0.5.
The figure for C4U G6A A40G A43G C49U is at most 0.5.
Take U26A C55U: the yeast fitness was 0.65.
As to G10A C34G U64A, the yeast fitness was at most 0.5.
To C11U C22G A36G belongs 0.675.
Turning to C24A G63C A69C, the yeast fitness was determined as 0.621.
The figure for G48A A65U is 1.02.
As for U32C G48A A57C, the yeast fitness is at most 0.5.
Regarding A20U A37U G41C C46G, the yeast fitness was at most 0.5.
The figure for U16C G56A G67C is 0.514; for A37G G44A A70C it is 0.859.
On to U3A A15U A21C G39C A43G U54C, for which the yeast fitness is at most 0.5.
In the case of C11U C24G A57G, the yeast fitness was at most 0.5.
The figure for U19A C49A is 0.642; for C4A C5U C22U C34A A65U it is at most 0.5; for G12A G68U it is 0.863.
To U3C A42U G63A belongs at most 0.5; to U53A A69U, 0.891.
To C29G U54G U59A belongs at most 0.5; to C5G U28C U35A, 0.545; to A37C A40C G41C, 0.579.
As for C11A U53A G67A, the yeast fitness was at most 0.5.
The figure for C11U A36U A70U is 0.694; for U28C G51C it is 0.502; for C55G G68C it is 0.624.
For C4A U28G, the yeast fitness worked out at 0.681.
To A21G U35C C66A belongs at most 0.5; to U8G A57C, at most 0.5; to C4A A20C A42U C66U, at most 0.5.
For C30G C33G C34U A42U A57G A65C, the yeast fitness is at most 0.5.
The figure for U7C C27U is 0.875.
To G48C U64G belongs 0.714; to U28G A43U, 0.948; to G6C C31A A65G C66U, 0.594.
Regarding C5U G9C C34U C60G, the yeast fitness is at most 0.5.
As to G17A C33U A36U C46A, the yeast fitness is 0.822.
To U2G A15U A20C U26A C30G U35A G38C U64A belongs at most 0.5.
To G9A A15U C31G U53A C55U A57C C60G G67C belongs at most 0.5; to A36G G38C U59A, at most 0.5; to C11G C22U C27U U47A G52C, 0.67.
The figure for G41C G56C is 0.557.
Turning to C11G G12C A20G A43G A45C A69U, the yeast fitness is at most 0.5.
As to G44A C49G A65U, the yeast fitness was determined as 0.547.
Turning to U7G U32A U35C C61G, the yeast fitness is at most 0.5.
The figure for A20G C29A C49U G63A is at most 0.5; for A37U G44A A65U it is at most 0.5; for A14C A20G it is 0.647.
To G12A U13C U16A U19G G23A G58A G68A belongs at most 0.5.
The figure for U8A G10A A69U is 0.542; for U2C C27G U28A A43U A70G it is at most 0.5; for G6C G50C C62G C66U it is 0.673.
On to C4G G12C, for which the yeast fitness was determined as 0.676.
The figure for U16A C22U C55A is 0.808.
The figure for U3G A36G G52A C66A A69U is at most 0.5; for G12A C24A A36U G51C C55U A69C A70U it is 0.532; for C4G A14G C30G G63C it is at most 0.5.
To U16C U28C belongs 0.859.
Turning to A14G C49G A69U A70C, the yeast fitness turned out to be 0.618.
To C4G C11G C55U C61A G67A belongs at most 0.5.
The figure for C30G C34U A45C U53G C61G is at most 0.5.
The figure for A36G A37U is 0.718; for G12A A15G G39C it is at most 0.5; for G6C A14G A20C C31A U64A G67A it is at most 0.5.
Turning to G6A G9A A36C A37U G51A C62G, the yeast fitness is at most 0.5.
To U3G C5A C34A belongs at most 0.5; to G12A U13G G67A, at most 0.5; to C11U U16C C24U, 0.591.
The figure for A14G G18C C60A C66U is at most 0.5.
To G18C U26A A45G C66G belongs at most 0.5.
As for G9A C55G A69C, the yeast fitness was found to be 0.611.
The figure for G17C G25A C49A A69U is at most 0.5; for C11U A14U U19G it is at most 0.5; for C22U A42U G44U G63A it is 0.608.
Consider C30A U35C U59C G63A, for which the yeast fitness was determined as 0.584.
To G9C A15G U16C C29A U47C belongs 0.69.
The figure for C4G A36G G38A A40U is at most 0.5; for A15U C60G C61U G68A it is at most 0.5.
The figure for A21G A42U G67A is 0.54; for U7C A21G A42U G58A it is 0.552.
Regarding C5U G17A, the yeast fitness was determined as 0.929.
The figure for C4U C31G C46U is 0.921; for C5U C31A C34U A43G it is 0.77.
The figure for C5G A43U C61G is at most 0.5; for G10C C22A C60G C61U G63A it is at most 0.5.
To G23A U28C U59C C60G belongs 0.649; to A21G G23A A40C G52A, at most 0.5; to A14G A42U C62U A70C, at most 0.5.
As to A20C G67U, the yeast fitness came out at 0.754.
To C30U A45G C61A A65U belongs at most 0.5.
To C5U A36G C55G C66G belongs at most 0.5; to U3G A21C G67U, at most 0.5.
The figure for C4A C22G C55G G63C is at most 0.5; for C4U G6A C46G it is 0.623; for C5A C24G U26A C29G U32A A65U it is at most 0.5.
Consider U7C A15U C29A G38C, for which the yeast fitness was at most 0.5.
The figure for C4G C22A is 0.767; for U2C A15G C61U it is at most 0.5.
Take C22G C27G U59C C61U C62U G68U: the yeast fitness was at most 0.5.
To A15C A20G A70C belongs 0.6.
To A14G C24U C55U G67C belongs at most 0.5; to G17A C24G C27G C62U G67A, at most 0.5.
With C4G C24U A45C, the yeast fitness came to 0.6.
With U2G G9C A20G A42C C46G C49U A69C, the yeast fitness is 0.576.
To C33G A45C C61G belongs 0.567.
The figure for G18C C24G C46A G56C G58A is at most 0.5; for C4A C5U C22U C34A it is 0.576; for A15G A36C it is 0.515.
The figure for A14G U32C C55U is at most 0.5; for G48A C62G it is 0.951; for G10C A14G C27U G38A C46G it is at most 0.5.
With G12A C60U, the yeast fitness came out at 0.777.
Consider U3C G17C C22A C24G U28C C33A, for which the yeast fitness is at most 0.5.
As for C4U A14G C34G, the yeast fitness is at most 0.5.
To U3C G6C A14U A20G G25A G38A U47A C60G A70G belongs at most 0.5; to G12C G38A, 0.687.
G10C C49G U53G: the yeast fitness was 0.551.
To U26A C49G belongs 0.616; to U8C U13C C24A A37G, 0.761.
To C5G G25A C46A belongs 0.651; to C11G U16G G38C U54A C66A, 0.648.
The figure for A15C C31G A40U is 0.624; for C5U G68C A69U it is at most 0.5; for U32G C34A G38A A70G it is at most 0.5.
Regarding C5A C24U A37G A40G A42U C49U G67C A70G, the yeast fitness is at most 0.5.
To G9C C24G C27U U47G U53A belongs at most 0.5.
The figure for G17A C30A is 0.71.
The figure for U2G U26G C30U U59G U64G G68A is at most 0.5.
Take A14G C34G A43C U47C: the yeast fitness was 0.533.
The figure for C31G C62G is 0.827; for A14G A43G C60U C62U A70C it is at most 0.5; for A15C G25A U28A it is at most 0.5.
To C11G U13A belongs 1.03; to U8A G9A A36C C61G G67C, 0.797.
To G6A C22G belongs 0.702; to U3A A14G, 0.934.
U3C G25A A65C: the yeast fitness was 0.732.
The figure for C60U C61G is 0.643.
On to C24G U26A G41C C66U, for which the yeast fitness was 0.608.
Turning to C60U A69G, the yeast fitness came to 0.572.
